Screens (PubChem BioAssay)
hERG rescue – compounds protecting human hERG from proarrhythmic drug block; Q12809; CHO-hERG, FluxOR thallium flux, dofetilide IC70 present; activation (rescue from dofetilide block), less the hit threshold, % at 10 µM; 0.51% of 310,000 active; AID 1511;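 active = activation above the mean of controls blocked by dofetilide plus 5 SD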;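 also: thallium influx through hERG after potassium depolarization seen as dye fluorescence rise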
Kir21 block – Kir2.1 (mouse) channel inhibition. AID 1672. P35561. 0.85% of 310,000 active. B-score at 10 µM. HEK293-Kir2.1, FluxOR thallium flux fluorescence; stronger effect = lower value;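 active = fluorescence ratio B-score at or below minus 3 SD of library scores, with starting-brightness B-score within 2 SD, cut at about -4.2 in these data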;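 also: channel flux triggered by added potassium and thallium sulfate stimulus; B-score of peak minus minimum fluorescence over baseline after thallium stimulus; more negative B-score means stronger Kir2.1 block with less thallium influx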
KCNK3 block – human KCNK3 channel inhibition, primary screen; O14649; CHO-KCNK3 thallium flux, FluxOR fluorescence; stronger effect = lower value; B-score at 10 µM; 0.84% of 340,000 active; AID 602410;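 active = B-score under library mean minus 4 SD, starting fluorescence ratio at most library mean plus 5 SD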;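 also: more negative B-score means stronger inhibition of thallium flux through KCNK3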
KCNK9 inh – human KCNK9 channel inhibition; Q9NPC2; HEK293 KCNK9, FluxOR thallium flux fluorescence; stronger effect = lower value; B-score at 10 µM; 1.2% of 310,000 active; AID 488922;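 active = ratio B-score over 3 SD below the library mean, with starting fluorescence within 5 SD of its mean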;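 also: negative B-score means less thallium flux so channel inhibition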
Target sequence (Q9NPC2 whole entry, looked up): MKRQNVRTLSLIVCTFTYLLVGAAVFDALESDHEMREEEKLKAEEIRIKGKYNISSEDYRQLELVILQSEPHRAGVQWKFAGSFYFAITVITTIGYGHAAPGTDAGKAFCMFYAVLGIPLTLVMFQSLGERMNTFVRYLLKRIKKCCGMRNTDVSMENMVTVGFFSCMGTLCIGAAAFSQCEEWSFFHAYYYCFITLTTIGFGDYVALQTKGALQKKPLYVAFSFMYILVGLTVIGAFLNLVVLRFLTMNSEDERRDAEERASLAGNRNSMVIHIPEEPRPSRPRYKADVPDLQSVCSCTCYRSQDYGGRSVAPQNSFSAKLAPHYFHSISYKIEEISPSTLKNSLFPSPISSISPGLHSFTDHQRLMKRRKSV
KCNQ1 act – potentiators or activators of human KCNQ1 potassium channel; P51787; B-score at 10 µM; 0.35% of 310,000 active; AID 2648; CHO-K1 KCNQ1, thallium flux FluxOR fluorescence; stronger effect = higher value;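 active = fluorescence ratio B-score, a plate-corrected score, at least three library SD, with initial intensity B-score within 5 SD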
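System: CHO-K1 cells stably expressing KCNQ1 / Medium: assay buffer for compound exposure, DMSO matched across wells / Reagent: thallium- and potassium-containing depolarizing buffer / Compound: one concentration, matched DMSO / Incubation: 20 min compound pretreatment at room temperature / Measured by: kinetic FluxOR fluorescence, 10 s baseline plus 110 s post-stimulus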
KCNQ1 inh – blocks the human KCNQ1 potassium channel; P51787; CHO-K1 KCNQ1, FluxOR thallium flux fluorescence; stronger effect = higher value; AID 2642; 1.3% of 310,000 active; B-score at 10 µM;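 active = compounds whose thallium flux B-score, printed positive for inhibition, exceeds three library SD while starting fluorescence stays within three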;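 also: channel opened by potassium depolarization with thallium stimulus after 20 min compound exposure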
* hit, by the source's call; i = inactive; · = not tested or not shown. Only some compounds are listed: those with a hit (about 3.7% of all), similar ones and a draw of the others.

SMILES	hERG rescue	Kir21 block	KCNK3 block	KCNK9 inh	KCNQ1 act	KCNQ1 inh
COc1ccc(NC(=O)C2CCN(S(=O)(=O)c3cccc4nonc34)CC2)c(OC)c1	-10	-0.08	i	i	i	i
NC(=O)Nc1ccc(C(=O)OCC(=O)Nc2ccc(Cl)cn2)cc1	-6	0.8	i	i	i	i
COc1ccc(N=C(N)SCc2ccccn2)cc1	-4	-4.5*	i	i	i	i
COc1ccc(CCN2CCC(Nc3nc4ccccc4n3Cc3ccc(F)cc3)CC2)cc1	·	-6.8*	i	i	i	i
Cc1ccc(Oc2ccc(NS(=O)(=O)c3cccc(C(=O)O)c3)cc2)cc1	·	·	i	·	·	·
CCCCC(=O)Nc1ccc(NCc2ccc(C)s2)cc1	8.6*	-0.29	i	i	i	i
FC(F)Sc1nc(-c2ccccc2)c(-c2ccccc2)n1C(F)F	-8	-1.2	i	i	i	9*
COC(=O)NC(=S)Nc1ccc(Oc2ccc(Cl)cc2Cl)c(Cl)c1	-3	-0.09	i	i	16*	i
CN(C)CCCOc1ccc2c(c1)Sc1ccccc1CC2=O	-7	-4.2*	i	i	i	i
Cc1ccc2c(c1)C(=O)C(=O)N2CC(=O)Nc1ccccc1NC(=O)c1ccccn1	-12	-0.55	i	i	i	i
CC1CCCN(CC(=O)NC(=O)NC2CCCCC2)C1 (stereo not drawn)	·	·	i	·	·	·
Cc1cccc2nc3ccccc3cc12	-6	-1.8	i	i	i	i
COc1ccc(C[C@H]2CN3C(=NC[C@@H]3C(C)C)N2CCNC(=O)CCC2CCCCC2)cc1	-14	-6.3*	i	i	i	i
O=C1OCCC1=Cc1ccccc1	·	·	i	·	·	·
O=C(Nc1ccccc1)C1=C[C@@H](C2CCCCC2)C[C@@H](OCCCCO)O1	-7	1.9	i	i	i	i
CC(C)(C)OC(=O)NCc1ccc(CNC(=O)c2nc[nH]c2C(=O)N2CCc3ccccc3C2)cc1	·	·	i	·	·	·
Cn1c(=O)c(C(=O)c2ccccc2)nc2ccccc21	-11	-1.9	i	i	i	i
COc1ccc(-n2c(=O)c(CCC(=O)NCCc3ccccc3F)nc3ccccc32)cc1	·	·	i	·	·	·
COc1ccc(C(CCNCc2ccc(OC)c(OC)c2)c2ccc(F)cc2)cc1 (stereo not drawn)	-14	-4.5*	i	i	i	i
Cc1ccccc1-c1nnc(SCC(=O)NC2CCCC2)n1C	-16	-0.04	i	i	i	i
O=C(NNC(=O)c1cccnc1)Nc1ccc([N+](=O)[O-])cc1	-8	-0.66	i	i	i	i
Cc1nccn1CCN(C)Cc1cn(Cc2ccccc2)nc1-c1ccc2c(c1)OCO2	-14	-5.5*	i	i	i	i
COc1cccc(CN(C)C(=O)c2ccc(NS(=O)(=O)c3ccc4[nH]c(=O)[nH]c4c3)cc2)c1OC	-9	1.1	i	i	i	i
O=[N+]([O-])c1ccc(NC(=S)NCCc2ccc(F)cc2)cc1	-49	-5.2*	i	i	i	6*
CC(C(=O)N1CCCC1)N1CCN(c2ccccc2O)CC1 (stereo not drawn)	11*	2.6	i	i	i	i
SMILES	hERG rescue	Kir21 block	KCNK3 block	KCNK9 inh	KCNQ1 act	KCNQ1 inh
Cc1cc(SCC(=O)NCCCN2CCCC2=O)nc2ccccc12	·	·	i	·	·	·
CC1CC(C)CN(CCCNC(=O)c2ccc3c(c2)ncn3C2CCCC2)C1 (stereo not drawn)	-7	-1.3	i	i	i	i
O=C(Nc1ccc(Cl)cc1Cl)c1ccc(-c2ccccc2)cc1	-4	0	i	i	i	i
CCOC(=O)c1c(-c2ccc(C)o2)csc1NC(=O)COC(=O)c1cccs1	-24	-1.5	i	-6.7*	i	i
CSc1ccccc1NC(=O)CSCc1ccccc1Br	-9	-5.3*	i	i	i	i
CC(=O)n1cc([C@@H]2C=C(C(=O)NCc3ccccc3)O[C@H](OCCCCO)C2)c2ccccc21	-12	0.87	i	i	i	i
CSC(=S)N/N=C(\C)c1ccccc1	20*	0.03	i	i	45*	i
Fc1ccccc1-c1nc(NC2CCCC2)c2ccccc2n1	-13	1.1	i	i	i	6*
COc1ccccc1-c1cc(C(F)(F)F)nc(NCc2ccco2)n1	-22	-0.17	i	-7.3*	i	i
COc1ccc(N2C(=O)c3cccc4c(N(C)CCO)ccc(c34)C2=O)cc1	-12	0.14	i	i	i	7*
O=C(O)COc1ccc(/C=C/c2nc(-c3ccccc3O)n[nH]2)cc1	-7	0.59	i	i	i	i
CCOC(=O)c1sc(NC(=O)c2cc(-c3ccccc3)nc3ccccc23)c(C#N)c1C	-35	-3.1	i	i	i	8*
O=C(CSc1nc(C(F)(F)F)cc(=O)[nH]1)N1CCC(Cc2ccccc2)CC1	-19	-0.01	i	i	i	6*
COc1ccccc1C(=O)NC(CCSC)C(=O)NCC(c1cccs1)N1CCOCC1 (stereo not drawn)	-15	-1.4	i	i	i	i
O=C(c1ccc(N2CCCCCC2)c([N+](=O)[O-])c1)N1CCc2ccccc21	-9	0.2	·	-7.4*	i	i
CCCCCC(=O)Nc1nc(C)c(-c2csc(Nc3cc(OC)ccc3OC)n2)s1	-10	0.19	i	-7.3*	i	i
C=CCn1c(SCc2ccccc2C#N)nnc1-c1cc(Br)ccc1O	-26	-8.3*	i	i	i	i
COc1ccc(S(=O)(=O)NC(CC(=O)NCCc2ccc(OC)c(OC)c2)C(C)C)cc1 (stereo not drawn)	-18	2.1	i	i	i	i
Cc1coc(C)c1C(=O)Nc1ccc2ccccc2c1	-6	-2	i	i	i	i
OC(CNCc1ccccc1)(c1ccc(F)cc1)c1ccc(F)cc1	-13	-7.3*	i	-7.7*	i	i
